Experimental data collected from several papers.
Compare with care: the assays were run in different laboratories.
Target: SRSF protein kinase 1 (SRPK1, Homo sapiens, UniProt Q96SB4)

Cc1noc([C@H]2C[C@@H](c3ccc(C(F)(F)F)cc3)CN(C(=O)N3CCS(=O)(=O)C3)C2)n1  remaining binding (cell-free assay; competition with immobilised ligand; 1 µM): 100%
CN(CCCC(F)(F)F)c1nccc(-c2cnn3ncccc23)n1  remaining binding (binding; 1 µM): 100%
COc1cnc(Nc2cccc(S(N)(=O)=O)c2)nc1N1CCN(c2ccccc2)C(=O)C1  remaining binding (binding; competition with immobilised ligand; 1 µM): 100%
N[C@@H]1CCN(c2nccc(-c3cnn4ncccc34)n2)C1  remaining binding (binding; 1 µM): 92%
Cc1cnc(Nc2ccc(C(=O)N3CCC(N4CCCC4)CC3)cc2)nc1-c1cc2ccccc2s1  remaining binding (binding; competition with immobilised ligand; 1 µM): 100%
O=C(O)c1cc(-c2ccc(C3CCNCC3)cc2)c2ccc(-c3ccc(C(F)(F)F)cc3)cc2c1  remaining binding (cell-free assay; competition with immobilised ligand; 1 µM): 86%
O=C(NCC1CCOCC1)c1n[nH]cc1NC(=O)c1c(F)cccc1F  remaining binding (binding; competition with immobilised ligand; 1 µM): 68%
c1cncc(-c2cccc(Nc3nccc(NC4CCCCC4)n3)c2)c1  remaining binding (binding; competition with immobilised ligand; 10 µM): 30%
C[C@@H]1CCN(c2nccc(-c3cnn4ncccc34)n2)C1  remaining binding (binding; 1 µM): 98%
O=C(NCCCN1CCOCC1)c1ccc(Nc2nccc(-c3cc4ccccc4s3)n2)cc1  remaining binding (binding; competition with immobilised ligand; 1 µM): 100%
CNC(=O)Nc1ccc2c(c1)[C@@]1(CC2)OC(=O)N(CC(=O)N(Cc2ccc(F)cc2)[C@@H](C)C(F)(F)F)C1=O  remaining binding (cell-free assay; competition with immobilised ligand; 1 µM): 100%
CN(C)c1ncc(F)c(-c2cnn3ncccc23)n1  remaining binding (binding; 1 µM): 95%
CCN1CCN(Cc2ccc(C(=O)Nc3ccc(C)c(Oc4ccc5c(c4)CC(=O)N5)c3)cc2C(F)(F)F)CC1  remaining binding (binding; competition with immobilised ligand; 1 µM): 98%
O=C(c1ccc(Nc2ncc(Cl)c(-c3cc4ccccc4s3)n2)cc1)N1CCC(N2CCCC2)CC1  remaining binding (binding; competition with immobilised ligand; 1 µM): 100%
CN(C)c1nccc(-c2cnc3ncccn23)n1  remaining binding (binding; 1 µM): 82%
CN(C)C(=O)Cn1cc(-c2nc([C@@](C)(c3ccc(-c4cnc(N)nc4)cc3)C3CC3)no2)cn1  remaining binding (cell-free assay; competition with immobilised ligand; 1 µM): 100%
COc1ncc2cc3ccccc3nc2c1C#N  remaining binding (cell-free assay; competition with immobilised ligand; 5 µM): 96%
O=C(O)[C@H]1[C@H](Cn2nnc3ccccc3c2=O)CC[C@@H]1C(=O)c1ccc(OCCC2CCOCC2)cc1  remaining binding (cell-free assay; competition with immobilised ligand; 1 µM): 79%
COc1ccnn2ncc(-c3ccnc(N(C)C)n3)c12  remaining binding (binding; 1 µM): 85%
O=C(Nc1cccnn1)N1CC(C/C=C/c2cncc(Oc3ccc(C(F)(F)F)cn3)n2)C1  remaining binding (cell-free assay; competition with immobilised ligand; 1 µM): 82%
COc1cnc(Nc2cccc(S(N)(=O)=O)c2)nc1N1CCN(c2ccccc2)CC1  remaining binding (binding; competition with immobilised ligand; 1 µM): 65%
